# Scp-1 inhibitor: blocks human Scp-1 phosphatase activity. inhibition, % at 20 µM. Recombinant Scp1, phosphopeptide, malachite green phosphate absorbance. Q9GZU7. hit rate 0.88% among 340,000;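 active means inhibition above about 50% at 20 µM, limit read from the data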;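 further: plate controls were DMSO wells with enzyme for no effect and wells lacking enzyme for full effect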
#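 Test system: SCP-1 catalytic domain; Buffer or medium: Acidic Tris acetate buffer with magnesium and detergent; Also added: Phosphorylated 17-residue peptide substrate; Compound: single 20 µM dose, 1% DMSO; Schedule: enzyme reaction 45 min at room temperature, colour 5 min, stabilisation 30 min; Signal: Phosphate-binding colour reagent, absorbance read at 630 nm.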
# DNMT1 block: DNMT1 (human) enzyme inhibition | DNMT1 molecular beacon, Hinp1I cleavage, fluorescence | inhibition (reported as % activation of signal), % at 10 µM | hit rate 0.83% among 360,000; in the data active means inhibition above about 50%
# SUMO1 PPI mod: modulators of human SUMO1-mediated protein-protein interactions; P63165; SUMO1 binding to a labelled peptide, TR-FRET, 1 h; inhibition, % at 20 µM; hit rate 0.33% among 360,000; AID 602429; in the data active means inhibition above about 37%
# HKDC1 inhibitor: blocks human hexokinase HKDC1 activity | recombinant HKDC1, G6PDH/diaphorase resazurin coupled fluorescence | inhibition, % at 20 µM | hit rate 0.16% among 340,000 | AID 493160;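 active means inhibition above about 35% when tested at 20 µM, limit read from the data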;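 further: plate controls were DMSO wells with enzyme for no effect and DMSO wells lacking enzyme for full effect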
# Target sequence (Q2TB90 whole entry, looked up): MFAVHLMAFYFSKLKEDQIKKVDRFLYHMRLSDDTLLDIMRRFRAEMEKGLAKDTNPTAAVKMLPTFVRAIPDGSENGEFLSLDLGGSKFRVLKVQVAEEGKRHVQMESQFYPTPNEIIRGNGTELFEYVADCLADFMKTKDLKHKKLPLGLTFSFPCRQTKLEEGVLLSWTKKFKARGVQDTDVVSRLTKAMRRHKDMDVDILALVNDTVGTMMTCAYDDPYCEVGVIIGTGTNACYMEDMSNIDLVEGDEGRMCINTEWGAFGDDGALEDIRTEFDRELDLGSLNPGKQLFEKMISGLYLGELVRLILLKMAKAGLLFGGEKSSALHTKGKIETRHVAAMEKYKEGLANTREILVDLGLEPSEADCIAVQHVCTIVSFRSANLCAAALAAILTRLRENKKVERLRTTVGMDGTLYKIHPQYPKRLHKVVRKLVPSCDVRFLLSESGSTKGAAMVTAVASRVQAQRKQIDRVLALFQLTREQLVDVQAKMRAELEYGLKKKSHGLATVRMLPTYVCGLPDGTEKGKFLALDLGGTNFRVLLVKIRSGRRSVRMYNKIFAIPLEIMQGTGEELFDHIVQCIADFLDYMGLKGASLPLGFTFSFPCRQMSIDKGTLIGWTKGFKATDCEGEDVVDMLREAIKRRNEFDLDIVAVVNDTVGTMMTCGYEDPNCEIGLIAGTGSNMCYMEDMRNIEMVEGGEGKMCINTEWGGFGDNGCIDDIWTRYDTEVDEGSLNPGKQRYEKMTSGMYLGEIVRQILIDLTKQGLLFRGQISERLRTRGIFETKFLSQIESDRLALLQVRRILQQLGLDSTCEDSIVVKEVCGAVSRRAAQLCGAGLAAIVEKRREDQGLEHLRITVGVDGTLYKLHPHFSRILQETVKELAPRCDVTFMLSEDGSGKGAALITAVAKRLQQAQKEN
#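 Test system: Recombinant HKDC1 (HK5) hexokinase enzyme, produced in-house | Input: HKDC1 at 5 µg/mL | Buffer or medium: Tris pH 8.0 buffer with MgCl2, Tween-20, BSA, BME | Schedule: 90 min reaction incubation at room temperature, dark | Technique: Resazurin-to-resorufin fluorescence via G6PDH and diaphorase coupling, 525/613 nm | Controls: DMSO wells with and without enzyme mix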
# LMPTP inh: blocks human LMPTP phosphatase. hit rate 0.22% among 360,000. inhibition, % at 20 µM. recombinant LMPTP-A, OMFP fluorogenic substrate, fluorescence intensity. AID 651560;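 active means compounds that cut the enzyme signal by at least half of the control window in the single-dose screen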;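 further: plate controls were DMSO wells with enzyme plus substrate for no effect and substrate without enzyme for full effect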
#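 test system = LMPTP-A | amount = 0.625 nM LMPTP-A final | reagent = fluorogenic phosphatase substrate OMFP at 400 µM final | incubation = 50 min at room temperature | benchmarks = no-enzyme low control, uninhibited high control | medium = Bis-Tris pH 6.0, DTT, detergent | signal = fluorescence intensity of OMFP turnover product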
# STEP block: blocks human striatal-enriched tyrosine phosphatase; P54829; recombinant STEP, OMFP fluorogenic substrate, fluorescence; inhibition, % at 20 µM; hit rate 0.25% among 360,000;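 active means inhibition at 20 µM, scaled per plate between control wells, above about 37%, limit read from the data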;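 further: 0% = DMSO with enzyme and substrate and 100% = substrate only without enzyme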
#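 Measure: Control-normalized % inhibition with plate pattern correction | Test system: STEP phosphatase, cell-free reaction | Medium: pH 6.0 Bis-Tris with DTT and Tween 20 | Technique: Fluorescence, 480/540 nm | Times: Reaction 20 min, ambient temperature | Doses: Single compound dose of 20 µM, 1% DMSO final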
# Scp1 confirm: Scp-1 (human) inhibition, single-dose confirmed | recombinant SCP-1 catalytic domain, phosphate release, malachite green absorbance | shares compounds with Scp-1 inhibitor | hit rate 61% among 2,500 | inhibition, % at 20 µM | AID 540281;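 further: plate controls were DMSO with enzyme for no effect and buffer wells lacking enzyme for full effect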
# MG interference: interferes with malachite green readout, flagging false Scp-1 hits | shares compounds with Scp-1 inhibitor | Colorimetric interference counterscreen, malachite green absorbance 630 nm | apparent inhibition (interference), % at 20 µM | 2,500 tested, under 10 active;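 further: compounds added after enzyme reaction finished so only phosphate colour detection is probed; plate controls were DMSO wells with completed Scp-1 reaction for no effect and substrate wells lacking enzyme for full effect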
# Scp-1 Tm shift: binds human Scp-1, shifting its melting temperature; hit rate 25% among 1,500; shares compounds with Scp-1 inhibitor; thermal shift relative to vanadate control, % at 40 µM; Recombinant SCP1, Sypro Orange thermal shift Tm;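 active means substances whose mean melting-temperature shift, as a percentage of the reference inhibitor's shift, reaches about 5.3%, limit read from the data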;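 further: 0% = Tm of DMSO wells and 100% = Tm with sodium orthovanadate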
# DNMT1 confirm: DNMT1 inhibition confirmation, single concentration | hit rate 8% among 2,300 | inhibition, % at 10 µM | DNMT1 molecular beacon HinP1I cleavage, fluorescence | shares compounds with DNMT1 block;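 active means average inhibition of at least 30% in the single-concentration confirmation test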
# Beacon interf: shows spectral interference in the DNMT1 beacon assay | AID 602387 | DNMT1 molecular beacon spectral interference counterscreen, fluorescence 485/520 | activation (fluorescence interference), % at 10 µM | shares compounds with DNMT1 block | hit rate 1% among 2,300;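 active means activation of at least 30% at 10 µM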;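 further: DNMT1 catalytic domain with a HinP1I cleavage step and a FAM/dabcyl DNA beacon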
# Active calls of the source: *; . = no result shown. Sampled rows, rich in hits. Any-hit rate of the full collection: about 1.8%.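 How the source made its calls, unless noted: active means inhibition of at least 30% at 20 µM; inactive means the rest.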
SMILES,Scp-1 inhibitor,DNMT1 block,SUMO1 PPI mod,HKDC1 inhibitor,LMPTP inh,STEP block,Scp1 confirm,MG interference,Scp-1 Tm shift,DNMT1 confirm,Beacon interf
CCCCc1ccc(NC(=O)COC(=O)c2ccc3ncsc3c2)cc1,.,-2,3,.,-1,0,.,.,.,.,.
COc1ccccc1NCCC(=O)OCC(=O)NCc1ccco1,75*,51*,5,5,22,4,64*,-9,-1,17,-2
NS(=O)(=O)c1ccc2nc(NC(=O)c3ccncc3)sc2c1,-7,2,0,-5,1,1,.,.,.,.,.
O=C(COC(=O)c1cccc(Br)c1)NCc1ccco1,56*,87*,7,-2,13,1,53*,-13,1,2,4
CCc1ccccc1NC(=O)COc1ccc2oc(-c3ccc(OC)cc3)cc(=O)c2c1,74*,68*,9,4,7,5,59*,-12,-13,5,5
O=C(NNC(=O)c1ccccc1O)c1ccc(S(=O)(=O)Nc2ccccc2)cc1,-14,0,14,-4,0,-1,.,.,.,.,.
O=C(N/N=C/c1ccco1)C1CC1c1ccccc1 (stereo not drawn),60*,92*,0,-4,6,4,48*,-14,-14,21,4
CC(C)[C@H](NC(=O)Cc1ccccc1)C(=O)OCc1cc(=O)n2c(n1)sc1ccccc12,76*,88*,3,16,22,4,59*,-16,-8,3,3
Cc1cccc(S(=O)(=O)c2c(C)cc(C)nc2Cl)c1,-3,-4,1,-2,0,-1,.,.,.,.,.
O=C(C[C@H]1C[C@H](C(=O)N2CCCCC2)[C@@]2(CCc3ccccc3)c3[nH]c4ccc(Cl)cc4c3CCN2C1=O)NCCc1ccccn1,7,-24,2,2,0,0,.,.,.,.,.
C=C(C)CCOC(=O)C(CC(=O)O)NCc1ccco1 (stereo not drawn),86*,63*,23,-8,0,7,67*,-10,-9,3,1
O=C1NC(=Nc2ccc(Cl)cc2)/C(=C/c2ccco2)S1,93*,77*,10,3,38,61*,80*,-8,7.8*,11,2
COc1cc(-c2nnc(SCC(=O)N(C)C3CCS(=O)(=O)C3)o2)cc(OC)c1OC (stereo not drawn),-2,0,-4,-7,-1,6,.,.,.,.,.
COc1cc(/C=C2/C(C)=C(C#N)c3nc(N)c(C#N)c(C)c32)ccc1OCC(=O)O,9,.,.,4,.,.,.,.,.,.,.
CC(=O)Oc1cccc2c1C(=O)c1c(OC(C)=O)cc(C(=O)O)cc1C2=O,-6,-19,-17,21,1,-1,.,.,.,.,.
COc1ccc(S(=O)(=O)N2Cc3ccccc3CC2C(=O)O)cc1 (stereo not drawn),75*,60*,19,3,0,4,64*,-15,0,0,-1
COc1ccccc1N(CC(=O)NCc1ccco1)S(=O)(=O)c1ccc(C)cc1,87*,93*,22,7,9,61*,73*,-5,4,5,0
O=C(N/N=C/c1ccccc1[N+](=O)[O-])c1ccc2c(c1)OCCO2,-9,-1,-39,-6,0,2,.,.,.,.,.
CC(C)Cc1nnc(NC(=O)c2ccc3c(c2)NC(=O)C(C)S3)s1 (stereo not drawn),-5,12,-3,3,-1,1,.,.,.,.,.
Cc1nc2ccccn2c1C(=O)N/N=C/c1ccc([N+](=O)[O-])o1,67*,64*,0,5,4,3,53*,-16,12*,5,-2
O=C(OCc1cc(=O)n2c(n1)sc1ccccc12)c1ccc2c(=O)n3c(nc2c1)CCC3,72*,102*,29,-3,39,10,53*,-13,-2,6,-1
COc1ccc(C2(C)NC(=O)N(CC(=O)NCc3ccccc3F)C2=O)cc1 (stereo not drawn),8,-2,6,-1,-1,-2,.,.,.,.,.
CCc1ccc(Nc2nnc(SCC(=O)NC(=O)CN3CCCC3=O)s2)cc1,65*,64*,9,-2,14,35,48*,-10,-6,1,0
Cc1cccn2c(=O)c(C(=O)NC3CC(C)CC(C)(C)C3)c(O)nc12 (stereo not drawn),-3,3,-2,4,3,1,.,.,.,.,.
CC(C)C[C@@H](CN1C(=O)C(=O)NC[C@@H]1CC(C)C)NC(=O)Cc1ccccc1,-3,2,4,-3,0,1,-8,-8,.,.,.
SMILES,Scp-1 inhibitor,DNMT1 block,SUMO1 PPI mod,HKDC1 inhibitor,LMPTP inh,STEP block,Scp1 confirm,MG interference,Scp-1 Tm shift,DNMT1 confirm,Beacon interf
O=C(C=C1SCCS1)/C=C/c1ccco1,76*,88*,2,8,34,6,52*,-20,-8,3,-2
Cc1cccc(C(=O)OC(C)C(=O)N2CCc3ccccc3C2)c1C (stereo not drawn),-8,0,4,5,1,1,.,.,.,.,.
Cc1ccc(S(=O)(=O)c2cc(Nc3ccccc3)ccc2O)cc1,-6,-23,-7,5,2,-1,.,.,.,.,.
CCOc1cc(/C=C(\C#N)C(=O)Nc2cccc(C(=O)O)c2)cc(Br)c1OC(=O)c1ccc(OC)cc1,-4,12,14,18,0,-5,.,.,.,.,.
COc1ccc(N2Cc3cccc(C(=O)O)c3C2=O)cc1,82*,87*,16,12,7,6,71*,-10,0,15,-1
O=C(COC(=O)Cc1ccc(Cl)cc1)NCc1ccco1,82*,88*,19,-1,-1,7,71*,-4,2,8,2
c1ccc(-c2cc(-c3nn4c(-c5ccco5)nnc4s3)c3ccccc3n2)cc1,92*,55*,18,-3,3,8,43*,-1,7.3*,4,-3
O=C(CSc1nccc(=O)[nH]1)N1N=C2/C(=C/c3ccco3)CCCC2C1c1ccco1 (stereo not drawn),60*,76*,12,6,6,1,65*,-13,-7,10,3
Cc1cc(Br)ccc1SCC(=O)OCC(=O)NCc1ccco1,75*,82*,19,5,6,7,61*,-17,1,9,-2
O=C(Cc1cccc2ccccc12)NN1C(=O)CSC1=S,-9,-9,11,-6,-2,1,.,.,.,.,.

# Assay outcomes (PubChem BioAssay)
